≈ marks a conversion by molar mass, not a printed value.
What was measured:
Assay type in all cases: functional
Klebsiella pneumoniae = assay: Antibacterial activity against Klebsiella pneumoniae ATCC 10031 after 24 hrs by broth microdilution method; conditions: ATCC 10031, 24 h
Outline: (§1)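 Broth dilution in Mueller-Hinton broth. Tubes inoculated at 10⁵ cfu/mL and incubated 37 °C for 24 h. MIC taken as lowest concentration completely inhibiting growth. Media and media-plus-DMSO growth controls; ciprofloxacin and norfloxacin as reference standards.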

Bacillus subtilis = assay: Antibacterial activity against Bacillus subtilis ATCC 60511 after 24 hrs by broth microdilution method; conditions: ATCC 60511, 24 h; outline: as §1
Aspergillus niger = assay: Antifungal activity against Aspergillus niger ATCC 6275 after 24 hrs by broth microdilution method; conditions: ATCC 6275, 24 h
Candida tropicalis = assay: Antifungal activity against Candida tropicalis ATCC 1369 after 24 hrs by broth microdilution method; conditions: ATCC 1369, 24 h
[1] = test system: Mycobacterium tuberculosis; assay: Antimycobacterial activity against Mycobacterium tuberculosis H37Rv after 21 days by broth dilution assay; conditions: 504 h
Outline: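 Frozen culture in Middlebrook 7H9 broth with 10% albumin-dextrose-catalase and 0.2% glycerol, thawed and diluted in broth to 10⁵ cfu/mL. Compounds dissolved in DMSO, twofold diluted in broth; final DMSO 1.3%. Tubes inoculated, incubated at 37 °C. Growth compared visually against drug-free and drug- and inoculum-free controls and isoniazid. MIC = lowest concentration inhibiting ≥99% of the starting bacterial population.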

Staphylococcus aureus = assay: Antibacterial activity against Staphylococcus aureus ATCC 11632 after 24 hrs by broth microdilution method; conditions: ATCC 11632, 24 h; outline: as §1
Saccharomyces cerevisiae = assay: Antifungal activity against Saccharomyces cerevisiae ATCC 9763 after 24 hrs by broth microdilution method; conditions: ATCC 9763, 24 h
Enterococcus faecalis = assay: Antibacterial activity against Streptococcus faecalis ATCC 14506 after 24 hrs by broth microdilution method; conditions: ATCC 14506, 24 h; outline: as §1
Escherichia coli = assay: Antibacterial activity against Escherichia coli ATCC 10536 after 24 hrs by broth microdilution method; conditions: ATCC 10536, 24 h; outline: as §1
Pseudomonas aeruginosa = assay: Antibacterial activity against Pseudomonas aeruginosa ATCC 10145 after 24 hrs by broth microdilution method; conditions: ATCC 10145, 24 h; outline: as §1

With CC(C)c1csc(-c2nn(CN3CCN(C)CC3)c(=S)o2)n1 the MIC (Klebsiella pneumoniae) was 16 µg/mL (≈ 47.1 µM), the MIC (Bacillus subtilis) was 31.2 µg/mL (≈ 92 µM) and the MIC (Aspergillus niger) was 16 µg/mL (≈ 47.1 µM). It also gave an MIC (Candida tropicalis) of 31.2 µg/mL (≈ 92 µM), an MIC [1] of 16 µg/mL (≈ 47.1 µM) and an MIC (Staphylococcus aureus) of 62.5 µg/mL (≈ 184 µM). It also gave an MIC (Saccharomyces cerevisiae) of 62.5 µg/mL (≈ 184 µM), an MIC (Enterococcus faecalis) of 31.2 µg/mL (≈ 92 µM) and an MIC (Escherichia coli) of 31.2 µg/mL (≈ 92 µM). The MIC (Pseudomonas aeruginosa) was 16 µg/mL (≈ 47.1 µM).

Work on CC(C)c1csc(-c2nn(CN3CCOCC3)c(=S)o2)n1 yielded an MIC (Klebsiella pneumoniae) of 31.2 µg/mL (≈ 95.7 µM), an MIC (Bacillus subtilis) of 16 µg/mL (≈ 49 µM) and an MIC (Aspergillus niger) of 62.5 µg/mL (≈ 191 µM). For the same molecule, the MIC (Candida tropicalis) was 31.2 µg/mL (≈ 95.7 µM), the MIC [1] was 31.2 µg/mL (≈ 95.7 µM) and the MIC (Staphylococcus aureus) was 31.2 µg/mL (≈ 95.7 µM). For the same molecule, the MIC (Saccharomyces cerevisiae) was 31.2 µg/mL (≈ 95.7 µM), the MIC (Enterococcus faecalis) was 16 µg/mL (≈ 49 µM) and the MIC (Escherichia coli) was 31.2 µg/mL (≈ 95.7 µM). For the same molecule, the MIC (Pseudomonas aeruginosa) was 16 µg/mL (≈ 49 µM).

With CC(C)c1csc(-c2nnc3n2N=C(c2ccccc2)CS3)n1 the MIC (Klebsiella pneumoniae) was 125 µg/mL (≈ 366 µM), the MIC (Bacillus subtilis) was 62.5 µg/mL (≈ 183 µM) and the MIC (Aspergillus niger) was 62.5 µg/mL (≈ 183 µM). It also gave an MIC (Candida tropicalis) of 125 µg/mL (≈ 366 µM), an MIC [1] of 125 µg/mL (≈ 366 µM) and an MIC (Staphylococcus aureus) of 125 µg/mL (≈ 366 µM). For the same molecule, the MIC (Saccharomyces cerevisiae) was 62.5 µg/mL (≈ 183 µM), the MIC (Enterococcus faecalis) was 125 µg/mL (≈ 366 µM) and the MIC (Escherichia coli) was 125 µg/mL (≈ 366 µM). It also gave an MIC (Pseudomonas aeruginosa) of 62.5 µg/mL (≈ 183 µM).

Molecule Cc1ccc(C2=Nn3c(nnc3-c3nc(C(C)C)cs3)SC2)cc1 has an MIC (Klebsiella pneumoniae) of 8 µg/mL (≈ 22.5 µM), an MIC (Bacillus subtilis) of 31.2 µg/mL (≈ 87.9 µM) and an MIC (Aspergillus niger) of 31.2 µg/mL (≈ 87.9 µM). For the same molecule, the MIC (Candida tropicalis) was 31.2 µg/mL (≈ 87.9 µM), the MIC [1] was 16 µg/mL (≈ 45 µM) and the MIC (Staphylococcus aureus) was 16 µg/mL (≈ 45 µM). It also gave an MIC (Saccharomyces cerevisiae) of 62.5 µg/mL (≈ 176 µM), an MIC (Enterococcus faecalis) of 31.2 µg/mL (≈ 87.9 µM) and an MIC (Escherichia coli) of 8 µg/mL (≈ 22.5 µM). For the same molecule, the MIC (Pseudomonas aeruginosa) was 8 µg/mL (≈ 22.5 µM).

For CC(C)c1csc(-c2nnc3n2N=C(c2ccc(O)cc2)CS3)n1, the MIC (Klebsiella pneumoniae) was 16 µg/mL (≈ 44.8 µM), the MIC (Bacillus subtilis) was 31.2 µg/mL (≈ 87.4 µM) and the MIC (Aspergillus niger) was 31.2 µg/mL (≈ 87.4 µM). It also gave an MIC (Candida tropicalis) of 31.2 µg/mL (≈ 87.4 µM), an MIC [1] of 125 µg/mL (≈ 350 µM) and an MIC (Staphylococcus aureus) of 62.5 µg/mL (≈ 175 µM). It also gave an MIC (Saccharomyces cerevisiae) of 16 µg/mL (≈ 44.8 µM), an MIC (Enterococcus faecalis) of 31.2 µg/mL (≈ 87.4 µM) and an MIC (Escherichia coli) of 31.2 µg/mL (≈ 87.4 µM). The MIC (Pseudomonas aeruginosa) was 62.5 µg/mL (≈ 175 µM).

For CC(C)c1csc(-c2nnc3n2N=C(c2ccc(Cl)cc2)CS3)n1, the MIC (Klebsiella pneumoniae) was 16 µg/mL (≈ 42.6 µM), the MIC (Bacillus subtilis) was 8 µg/mL (≈ 21.3 µM) and the MIC (Aspergillus niger) was 31.2 µg/mL (≈ 83.1 µM). It also gave an MIC (Candida tropicalis) of 62.5 µg/mL (≈ 166 µM), an MIC [1] of 16 µg/mL (≈ 42.6 µM) and an MIC (Staphylococcus aureus) of 125 µg/mL (≈ 333 µM). The MIC (Saccharomyces cerevisiae) was 16 µg/mL (≈ 42.6 µM), the MIC (Enterococcus faecalis) was 8 µg/mL (≈ 21.3 µM) and the MIC (Escherichia coli) was 125 µg/mL (≈ 333 µM). The MIC (Pseudomonas aeruginosa) was 16 µg/mL (≈ 42.6 µM).

With CC(C)c1csc(-c2nnc3n2N=C(c2ccc([N+](=O)[O-])cc2)CS3)n1 the MIC (Klebsiella pneumoniae) was 31.2 µg/mL (≈ 80.9 µM), the MIC (Bacillus subtilis) was 16 µg/mL (≈ 41.4 µM) and the MIC (Aspergillus niger) was 62.5 µg/mL (≈ 162 µM). The MIC (Candida tropicalis) was 31.2 µg/mL (≈ 80.9 µM), the MIC [1] was 31.2 µg/mL (≈ 80.9 µM) and the MIC (Staphylococcus aureus) was 125 µg/mL (≈ 323 µM). It also gave an MIC (Saccharomyces cerevisiae) of 16 µg/mL (≈ 41.4 µM), an MIC (Enterococcus faecalis) of 125 µg/mL (≈ 323 µM) and an MIC (Escherichia coli) of 16 µg/mL (≈ 41.4 µM). It also gave an MIC (Pseudomonas aeruginosa) of 125 µg/mL (≈ 323 µM).

In the case of CC(C)c1csc(-c2nnc3n2N=C(c2ccc(Br)cc2)CS3)n1, the MIC (Klebsiella pneumoniae) was 16 µg/mL (≈ 38.1 µM), the MIC (Bacillus subtilis) was 31.2 µg/mL (≈ 74.3 µM) and the MIC (Aspergillus niger) was 125 µg/mL (≈ 297 µM). The MIC (Candida tropicalis) was 31.2 µg/mL (≈ 74.3 µM), the MIC [1] was 62.5 µg/mL (≈ 149 µM) and the MIC (Staphylococcus aureus) was 125 µg/mL (≈ 297 µM). For the same molecule, the MIC (Saccharomyces cerevisiae) was 62.5 µg/mL (≈ 149 µM), the MIC (Enterococcus faecalis) was 31.2 µg/mL (≈ 74.3 µM) and the MIC (Escherichia coli) was 31.2 µg/mL (≈ 74.3 µM). For the same molecule, the MIC (Pseudomonas aeruginosa) was 62.5 µg/mL (≈ 149 µM).

CC(C)c1csc(-c2nnc3n2NC(c2ccccc2Cl)S3)n1 (stereo not given) gave an MIC (Klebsiella pneumoniae) of 31.2 µg/mL (≈ 85.9 µM), an MIC (Bacillus subtilis) of 125 µg/mL (≈ 344 µM) and an MIC (Aspergillus niger) of 31.2 µg/mL (≈ 85.9 µM). It also gave an MIC (Candida tropicalis) of 16 µg/mL (≈ 44 µM), an MIC [1] of 62.5 µg/mL (≈ 172 µM) and an MIC (Staphylococcus aureus) of 31.2 µg/mL (≈ 85.9 µM). It also gave an MIC (Saccharomyces cerevisiae) of 125 µg/mL (≈ 344 µM), an MIC (Enterococcus faecalis) of 31.2 µg/mL (≈ 85.9 µM) and an MIC (Escherichia coli) of 62.5 µg/mL (≈ 172 µM). For the same molecule, the MIC (Pseudomonas aeruginosa) was 62.5 µg/mL (≈ 172 µM).

COc1ccc(C2Nn3c(nnc3-c3nc(C(C)C)cs3)S2)cc1 (stereo not given) was tested, and the MIC (Klebsiella pneumoniae) was 250 µg/mL (≈ 695 µM), the MIC (Bacillus subtilis) was 62.5 µg/mL (≈ 174 µM) and the MIC (Aspergillus niger) was 125 µg/mL (≈ 348 µM). It also gave an MIC (Candida tropicalis) of 125 µg/mL (≈ 348 µM), an MIC (Staphylococcus aureus) of 31.2 µg/mL (≈ 86.9 µM) and an MIC (Saccharomyces cerevisiae) of 62.5 µg/mL (≈ 174 µM). For the same molecule, the MIC (Enterococcus faecalis) was 16 µg/mL (≈ 44.5 µM), the MIC (Escherichia coli) was 125 µg/mL (≈ 348 µM) and the MIC (Pseudomonas aeruginosa) was 62.5 µg/mL (≈ 174 µM).

Work on CC(C)c1csc(-c2nnc3n2NC(c2ccc(N(C)C)cc2)S3)n1 (stereo not given) yielded an MIC (Klebsiella pneumoniae) of 125 µg/mL (≈ 336 µM), an MIC (Bacillus subtilis) of 62.5 µg/mL (≈ 168 µM) and an MIC (Aspergillus niger) of 31.2 µg/mL (≈ 83.9 µM). The MIC (Candida tropicalis) was 31.2 µg/mL (≈ 83.9 µM), the MIC [1] was 4 µg/mL (≈ 10.7 µM) and the MIC (Staphylococcus aureus) was 16 µg/mL (≈ 43 µM). The MIC (Saccharomyces cerevisiae) was 31.2 µg/mL (≈ 83.9 µM), the MIC (Enterococcus faecalis) was 31.2 µg/mL (≈ 83.9 µM) and the MIC (Escherichia coli) was 62.5 µg/mL (≈ 168 µM). The MIC (Pseudomonas aeruginosa) was 62.5 µg/mL (≈ 168 µM).

O=C(O)c1cn(C2CC2)c2cc(N3CCNCC3)c(F)cc2c1=O [CIPROFLOXACIN] was tested, and the MIC (Klebsiella pneumoniae) was ≤ 1 µg/mL, the MIC (Bacillus subtilis) was ≤ 1 µg/mL and the MIC (Staphylococcus aureus) was ≤ 5 µg/mL. For the same molecule, the MIC (Enterococcus faecalis) was ≤ 5 µg/mL, the MIC (Escherichia coli) was ≤ 1 µg/mL and the MIC (Pseudomonas aeruginosa) was ≤ 5 µg/mL.

With OC(Cn1cncn1)(Cn1cncn1)c1ccc(F)cc1F [FLUCONAZOLE] the MIC (Aspergillus niger) was ≤ 1 µg/mL, the MIC (Candida tropicalis) was ≤ 1 µg/mL and the MIC (Saccharomyces cerevisiae) was ≤ 1 µg/mL.

Work on NNC(=O)c1ccncc1 [ISONIAZID] yielded an MIC [1] of 0.25 µg/mL (≈ 1.82 µM).

With CCn1cc(C(=O)O)c(=O)c2cc(F)c(N3CCNCC3)cc21 [NORFLOXACIN] the MIC (Klebsiella pneumoniae) was ≤ 1 µg/mL, the MIC (Bacillus subtilis) was ≤ 1 µg/mL and the MIC (Staphylococcus aureus) was ≤ 5 µg/mL. The MIC (Enterococcus faecalis) was ≤ 5 µg/mL, the MIC (Escherichia coli) was ≤ 1 µg/mL and the MIC (Pseudomonas aeruginosa) was ≤ 5 µg/mL.

From ChEMBL document CHEMBL1275278, “Synthesis and pharmacological evaluation of clubbed isopropylthiazole derived triazolothiadiazoles, triazolothiadiazines and mannich bases as potential antimicrobial and antitubercular agents” (Eur J Med Chem, 2010)
